The values below come from ChEMBL document CHEMBL4261600 (Eur J Med Chem, 2018).

The species named for data set [1] is Homo sapiens. Kind of data set: Induction of apoptosis in human MEC1 cells assessed as decrease in c-MYC level after 2 hrs by immunoblotting analysis. Type of data set: functional, cell-based.
Data set [2] in a line: Apparent volume of distribution in beagle dog at 2 mg/kg, iv by LC-MS/MS analysis. The data set is classed as ADME, organism-based, Canis lupus familiaris. To be noted: in vivo, read-out: Vz. Put shortly:
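Non-compartmental PK. Male SD rats 190-210 g, mice and beagle dogs acclimatized one week, fasted 12 h with water, split into iv and po groups (mice 48, rats 6, dogs 6). iv 3/3/2 mg/kg (mice/rats/dogs); po 10/20/10 mg/kg; vehicle DMSO in 5% glucose water. Blood at 2 or 5 to 720 min; plasma protein-precipitated with methanol, caffeine internal standard, LC-MS/MS.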

Data set [3] relates to Tyrosine-protein kinase ABL1 (Homo sapiens), P00519 [F317I]. Kind of data set: Binding affinity to human phosphorylated ABL1 F317I mutant (S229 to K512 residues) expressed in mammalian expression system assessed as remaining unbound target protein level at 1000 nM by Kinomescan method relative to control. In a few lines: (§1)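 Single-point competition binding screen across a panel of 468 kinases and mutants, with the inhibitor at 1 μM. Binding is read out as percent of a DMSO control, and targets below 1 percent control were classed as strong binders.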

Data set [4] addresses Activin receptor type-1B (Homo sapiens) (UniProt P36896). Kind of data set: Binding affinity to wild-type human ACVR1B (S187 to I505 residues) expressed in bacterial expression system assessed as remaining unbound target protein level at 1000 nM by Kinomescan method relative to control. Put shortly: as §1
Data set [5] concerns the target Casein kinase I isoform epsilon (Homo sapiens) (UniProt P49674). The experiment in a line: Binding affinity to wild-type human full length CSNK1E (M1 to K416 residues) expressed in bacterial expression system assessed as remaining unbound target protein level at 1000 nM by Kinomescan method relative to control. Put shortly:
as §1

Data set [6] concerns the target Casein kinase I isoform gamma-1 (Homo sapiens) (UniProt Q9HCP0). The experiment in a line: Binding affinity to wild-type human partial length CSNK1G1 (T15 to S353 residues) expressed in bacterial expression system assessed as remaining unbound target protein level at 1000 nM by Kinomescan method relative to control. Put shortly:
(§2)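 KINOMEscan competition binding profile across a panel of 468 kinases and mutants, with the inhibitor tested at a single concentration of 1 μM. Binding is reported as percent of control, meaning signal relative to a DMSO control.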

Data set [7] has as its system Epidermal growth factor receptor (Homo sapiens), P00533 [L858R,T790M]. Kind of data set: Binding affinity to human partial length EGFR L858R/T790M double mutant (R669 to V1011 residues) expressed in mammalian expression system assessed as remaining unbound target protein level at 1000 nM by Kinomescan method relative to control. Put shortly:
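KINOMEscan competition-binding profiling across the panel of 468 kinases and mutants, with inhibitor tested at 1 μM. Binding is expressed as percent of control, with DMSO as the reference control.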

The target in data set [8] is Ephrin type-B receptor 1 (Homo sapiens) (UniProt P54762). Kind of data set: Binding affinity to wild-type human partial length EPHB1 (P589 to T911 residues) expressed in bacterial expression system assessed as remaining unbound target protein level at 1000 nM by Kinomescan method relative to control.
The target in data set [9] is Insulin receptor (Homo sapiens) (UniProt P06213). Kind of data set: Binding affinity to wild-type human partial length INSR (P997 to E1318 residues) expressed in mammalian expression system assessed as remaining unbound target protein level at 1000 nM by Kinomescan method relative to control. In a few lines:
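KINOMEscan binding panel of 468 kinases/mutants. Inhibitor was tested at a single concentration of 1 μM. Binding is reported as percent of control, defined relative to a DMSO control.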

In data set [10] the target is Mitogen-activated protein kinase kinase kinase 13 (Homo sapiens) (UniProt O43283). The experiment in a line: Binding affinity to wild-type human full length LZK (M1 to W966 residues) expressed in mammalian expression system assessed as remaining unbound target protein level at 1000 nM by Kinomescan method relative to control. Put shortly: as §2
Data set [11] deals with MAP/microtubule affinity-regulating kinase 3 (Homo sapiens) (UniProt P27448). Kind of data set: Binding affinity to wild-type human full length MARK3 (M1 to L729 residues) expressed in bacterial expression system assessed as remaining unbound target protein level at 1000 nM by Kinomescan method relative to control. Put shortly: as §1
Chain of MAP/microtubule affinity-regulating kinase 3 (Homo sapiens) (P27448 whole entry, looked up, the tested form may be a part): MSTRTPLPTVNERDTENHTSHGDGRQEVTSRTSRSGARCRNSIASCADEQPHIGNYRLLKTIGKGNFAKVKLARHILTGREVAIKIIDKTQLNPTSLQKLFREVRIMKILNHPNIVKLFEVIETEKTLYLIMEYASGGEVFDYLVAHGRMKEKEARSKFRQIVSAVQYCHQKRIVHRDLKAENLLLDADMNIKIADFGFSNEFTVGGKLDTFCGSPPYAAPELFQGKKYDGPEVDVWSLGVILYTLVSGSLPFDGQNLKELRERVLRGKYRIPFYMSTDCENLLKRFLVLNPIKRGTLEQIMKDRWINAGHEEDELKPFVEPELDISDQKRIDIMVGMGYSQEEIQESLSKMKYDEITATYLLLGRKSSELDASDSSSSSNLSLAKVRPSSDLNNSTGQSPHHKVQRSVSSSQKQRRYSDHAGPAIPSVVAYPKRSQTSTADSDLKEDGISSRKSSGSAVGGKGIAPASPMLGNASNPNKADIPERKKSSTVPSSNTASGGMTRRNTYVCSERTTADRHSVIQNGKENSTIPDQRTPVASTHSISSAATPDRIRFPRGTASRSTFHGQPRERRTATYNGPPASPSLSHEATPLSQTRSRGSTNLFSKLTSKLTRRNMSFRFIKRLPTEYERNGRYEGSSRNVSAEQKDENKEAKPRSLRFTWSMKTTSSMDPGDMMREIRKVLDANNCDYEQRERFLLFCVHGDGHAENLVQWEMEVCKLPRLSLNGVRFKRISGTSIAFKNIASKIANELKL
For data set [12], the target named is Muscle, skeletal receptor tyrosine-protein kinase (Homo sapiens) (UniProt O15146). Kind of data set: Binding affinity to wild-type human partial length MUSK (M553 to V869 residues) expressed in bacterial expression system assessed as remaining unbound target protein level at 1000 nM by Kinomescan method relative to control.
Data set [13] has as its target Serine/threonine-protein kinase PAK 3 (Homo sapiens) (UniProt O75914). The experiment in a line: Binding affinity to wild-type human full length PAK3 (M1 to R544 residues) expressed in bacterial expression system assessed as remaining unbound target protein level at 1000 nM by Kinomescan method relative to control. In a few lines: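 Profiled in a KINOMEscan binding panel with the inhibitor at a single concentration of 1 μM. Binding to each kinase was read out as percent of control, relative to a DMSO control. Strong binders were defined as those with a percent control value below 1.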

For data set [14], the target named is Phosphatidylinositol 4,5-bisphosphate 3-kinase catalytic subunit beta isoform (Homo sapiens) (UniProt P42338). The experiment in a line: Binding affinity to wild-type human partial length PIK3CB (P118 to S1070 residues) expressed in mammalian expression system assessed as remaining unbound target protein level at 1000 nM by Kinomescan method relative to control.
Chain of Phosphatidylinositol 4,5-bisphosphate 3-kinase catalytic subunit beta isoform (Homo sapiens) (P42338 whole entry, looked up, the tested form may be a part, canonical isoform): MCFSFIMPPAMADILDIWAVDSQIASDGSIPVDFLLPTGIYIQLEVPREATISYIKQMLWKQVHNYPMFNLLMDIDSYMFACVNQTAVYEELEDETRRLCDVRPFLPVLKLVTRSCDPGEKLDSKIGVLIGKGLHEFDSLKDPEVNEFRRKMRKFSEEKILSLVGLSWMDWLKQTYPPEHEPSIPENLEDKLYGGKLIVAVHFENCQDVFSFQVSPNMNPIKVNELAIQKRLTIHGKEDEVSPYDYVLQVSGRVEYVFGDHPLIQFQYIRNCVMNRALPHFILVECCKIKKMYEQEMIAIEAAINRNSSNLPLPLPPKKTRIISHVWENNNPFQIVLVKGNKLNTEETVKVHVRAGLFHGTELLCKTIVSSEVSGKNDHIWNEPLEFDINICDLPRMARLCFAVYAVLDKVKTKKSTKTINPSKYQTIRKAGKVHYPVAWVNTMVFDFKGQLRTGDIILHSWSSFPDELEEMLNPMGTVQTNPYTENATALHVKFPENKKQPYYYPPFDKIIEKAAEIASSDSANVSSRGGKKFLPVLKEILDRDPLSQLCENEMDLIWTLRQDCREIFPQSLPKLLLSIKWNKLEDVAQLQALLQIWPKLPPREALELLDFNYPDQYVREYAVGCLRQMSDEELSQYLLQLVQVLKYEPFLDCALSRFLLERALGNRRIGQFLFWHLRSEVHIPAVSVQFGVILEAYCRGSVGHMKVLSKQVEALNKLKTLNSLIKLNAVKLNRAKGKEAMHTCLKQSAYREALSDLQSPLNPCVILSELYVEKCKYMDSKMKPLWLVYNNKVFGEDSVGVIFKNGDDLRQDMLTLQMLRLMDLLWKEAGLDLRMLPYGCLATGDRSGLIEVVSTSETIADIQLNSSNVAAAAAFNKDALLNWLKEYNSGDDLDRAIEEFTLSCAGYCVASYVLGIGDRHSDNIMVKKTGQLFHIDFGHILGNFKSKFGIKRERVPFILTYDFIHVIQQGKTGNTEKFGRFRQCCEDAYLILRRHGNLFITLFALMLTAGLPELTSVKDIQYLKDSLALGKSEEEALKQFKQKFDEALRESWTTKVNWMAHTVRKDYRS

Data set [15] deals with 1-phosphatidylinositol 3-phosphate 5-kinase (Homo sapiens) (UniProt Q9Y2I7). Kind of data set: Binding affinity to wild-type human partial length PIKFYVE (F1512 to C2098 residues) expressed in mammalian expression system assessed as remaining unbound target protein level at 1000 nM by Kinomescan method relative to control.
Chain of 1-phosphatidylinositol 3-phosphate 5-kinase (Homo sapiens) (Q9Y2I7 whole entry, the tested form may be a part): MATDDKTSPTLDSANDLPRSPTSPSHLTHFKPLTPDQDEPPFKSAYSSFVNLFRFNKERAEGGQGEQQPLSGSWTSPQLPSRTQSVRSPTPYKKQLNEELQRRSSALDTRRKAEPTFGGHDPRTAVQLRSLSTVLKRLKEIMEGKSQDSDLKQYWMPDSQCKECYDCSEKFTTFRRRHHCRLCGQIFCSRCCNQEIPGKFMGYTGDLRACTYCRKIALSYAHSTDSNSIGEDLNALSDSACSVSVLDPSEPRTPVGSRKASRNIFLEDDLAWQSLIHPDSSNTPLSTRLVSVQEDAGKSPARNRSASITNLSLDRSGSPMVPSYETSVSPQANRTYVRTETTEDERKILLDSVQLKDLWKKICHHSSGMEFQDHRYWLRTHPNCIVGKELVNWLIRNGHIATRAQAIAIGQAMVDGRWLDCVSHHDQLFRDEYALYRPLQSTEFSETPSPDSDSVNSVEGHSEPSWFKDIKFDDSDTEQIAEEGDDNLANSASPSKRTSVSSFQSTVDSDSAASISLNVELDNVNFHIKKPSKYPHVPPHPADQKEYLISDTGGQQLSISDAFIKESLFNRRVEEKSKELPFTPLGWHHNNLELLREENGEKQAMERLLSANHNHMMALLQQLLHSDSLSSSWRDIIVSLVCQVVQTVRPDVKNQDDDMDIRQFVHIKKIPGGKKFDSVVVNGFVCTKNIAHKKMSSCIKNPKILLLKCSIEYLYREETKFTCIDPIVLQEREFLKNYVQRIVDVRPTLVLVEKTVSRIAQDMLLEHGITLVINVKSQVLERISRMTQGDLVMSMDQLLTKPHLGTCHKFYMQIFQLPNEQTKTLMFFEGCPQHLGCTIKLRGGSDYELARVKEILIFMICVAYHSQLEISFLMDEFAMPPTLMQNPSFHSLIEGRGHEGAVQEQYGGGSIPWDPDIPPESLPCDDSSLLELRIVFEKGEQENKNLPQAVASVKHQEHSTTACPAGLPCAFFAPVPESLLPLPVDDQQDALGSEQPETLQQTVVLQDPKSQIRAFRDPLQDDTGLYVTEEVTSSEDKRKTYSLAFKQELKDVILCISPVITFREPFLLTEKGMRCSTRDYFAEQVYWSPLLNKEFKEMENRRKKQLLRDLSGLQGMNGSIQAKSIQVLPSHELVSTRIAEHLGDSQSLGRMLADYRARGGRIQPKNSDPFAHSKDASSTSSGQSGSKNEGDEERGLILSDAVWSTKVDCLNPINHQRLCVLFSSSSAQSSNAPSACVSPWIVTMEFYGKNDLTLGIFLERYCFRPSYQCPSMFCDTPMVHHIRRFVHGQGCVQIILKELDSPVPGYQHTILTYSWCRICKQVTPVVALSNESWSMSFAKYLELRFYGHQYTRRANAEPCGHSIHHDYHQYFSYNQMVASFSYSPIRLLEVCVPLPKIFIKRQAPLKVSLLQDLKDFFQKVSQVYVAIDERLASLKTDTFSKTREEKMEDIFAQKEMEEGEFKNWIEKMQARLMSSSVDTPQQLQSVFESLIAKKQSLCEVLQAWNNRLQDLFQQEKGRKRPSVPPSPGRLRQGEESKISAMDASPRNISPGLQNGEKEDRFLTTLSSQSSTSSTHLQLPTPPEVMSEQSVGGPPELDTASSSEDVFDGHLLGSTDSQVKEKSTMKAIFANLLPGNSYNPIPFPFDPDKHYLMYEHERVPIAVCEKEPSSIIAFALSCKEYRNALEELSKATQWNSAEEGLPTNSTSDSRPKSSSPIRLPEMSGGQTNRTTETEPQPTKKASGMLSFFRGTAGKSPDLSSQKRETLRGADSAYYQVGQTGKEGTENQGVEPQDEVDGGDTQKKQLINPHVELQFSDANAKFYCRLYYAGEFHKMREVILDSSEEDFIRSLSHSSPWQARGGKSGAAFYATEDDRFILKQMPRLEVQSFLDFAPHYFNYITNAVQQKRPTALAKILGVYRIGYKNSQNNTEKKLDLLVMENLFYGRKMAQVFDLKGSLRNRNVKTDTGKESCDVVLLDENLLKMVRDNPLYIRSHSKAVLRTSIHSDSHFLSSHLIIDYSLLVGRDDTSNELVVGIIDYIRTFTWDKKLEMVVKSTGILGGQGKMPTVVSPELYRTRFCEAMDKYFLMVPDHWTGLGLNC
Data set [16] deals with Interferon-induced, double-stranded RNA-activated protein kinase (Homo sapiens) (UniProt P19525). The experiment in a line: Binding affinity to wild-type human partial length PRKR (F247 to C551 residues) expressed in bacterial expression system assessed as remaining unbound target protein level at 1000 nM by Kinomescan method relative to control.
For data set [17], the target named is NUAK family SNF1-like kinase 2 (Homo sapiens) (UniProt Q9H093). The experiment in a line: Binding affinity to wild-type human partial length SNARK (P22 to A333 residues) expressed in mammalian expression system assessed as remaining unbound target protein level at 1000 nM by Kinomescan method relative to control.
The target in data set [18] is Serine/threonine-protein kinase TAO1 (Homo sapiens) (UniProt Q7L7X3). The experiment in a line: Binding affinity to wild-type human partial length TAOK1 (M1 to A320 residues) expressed in mammalian expression system assessed as remaining unbound target protein level at 1000 nM by Kinomescan method relative to control.
The target in data set [19] is Serine/threonine-protein kinase WNK1 (Homo sapiens) (UniProt Q9H4A3). Kind of data set: Binding affinity to wild-type human partial length WNK1 (Q194 to A490 residues) expressed in mammalian expression system assessed as remaining unbound target protein level at 1000 nM by Kinomescan method relative to control.

Chain of Casein kinase I isoform epsilon (Homo sapiens) (P49674 whole entry, looked up, the tested form may be a part, canonical isoform): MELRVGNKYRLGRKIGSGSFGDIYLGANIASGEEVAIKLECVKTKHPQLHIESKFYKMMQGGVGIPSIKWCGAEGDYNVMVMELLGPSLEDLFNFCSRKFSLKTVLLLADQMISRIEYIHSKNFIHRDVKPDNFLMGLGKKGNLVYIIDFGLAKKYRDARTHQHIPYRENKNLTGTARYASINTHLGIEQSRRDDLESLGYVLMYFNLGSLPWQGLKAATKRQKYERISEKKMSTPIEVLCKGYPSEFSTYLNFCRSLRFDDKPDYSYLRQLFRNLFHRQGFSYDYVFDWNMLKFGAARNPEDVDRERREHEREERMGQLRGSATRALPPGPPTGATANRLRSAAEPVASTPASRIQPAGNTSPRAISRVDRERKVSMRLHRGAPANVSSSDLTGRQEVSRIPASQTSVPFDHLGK
Chain of Activin receptor type-1B (Homo sapiens) (P36896 whole entry, the tested form may be a part, canonical isoform): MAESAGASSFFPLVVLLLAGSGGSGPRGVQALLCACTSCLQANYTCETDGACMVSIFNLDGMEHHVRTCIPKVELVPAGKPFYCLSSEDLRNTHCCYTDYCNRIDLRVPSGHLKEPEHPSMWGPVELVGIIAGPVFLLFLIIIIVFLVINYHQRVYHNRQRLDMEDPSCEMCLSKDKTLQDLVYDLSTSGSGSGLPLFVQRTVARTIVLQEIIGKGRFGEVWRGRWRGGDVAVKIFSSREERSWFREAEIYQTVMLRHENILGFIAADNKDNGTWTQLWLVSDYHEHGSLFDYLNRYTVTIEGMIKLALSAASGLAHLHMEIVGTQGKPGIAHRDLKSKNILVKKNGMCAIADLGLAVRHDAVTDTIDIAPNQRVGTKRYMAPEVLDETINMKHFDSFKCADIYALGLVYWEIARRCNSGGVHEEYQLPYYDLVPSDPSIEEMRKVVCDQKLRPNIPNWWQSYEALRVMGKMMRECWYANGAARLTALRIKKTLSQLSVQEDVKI

Take `COCCN[C@H]1CC[C@H](Nc2cc(-c3csc(NCC4(C#N)CCOCC4)n3)c(Cl)cn2)CC1`: the Activity entry is “Dose-dependent effect” in data set [1]; 100% in [3]; 92% in [4]; 87% in [5]; 93% in [6]; 100% in data set [7]. In addition, the Activity is 88% in [8]; 94% in data set [9]; 99% in [10]; 100% in [11]; 100% in data set [12]; 97% in data set [13]. For the same compound, the Activity amounted to 100% in data set [14]; 95% in data set [15]; 98% in [16]; 100% in data set [17]; 36% in [18]; 100% in data set [19]. Also, the Vd in [2] is 12.8 L/kg.
